Source: ChEMBL document CHEMBL1147057, “Virstatin inhibits dimerization of the transcriptional activator ToxT” (Proc Natl Acad Sci U S A, 2007)
Active and inactive are the calls of the source. The calls are words filed in the database; no cut-off is given here.

How the values were obtained:
[1] = molecular target: T1, TCP pilus virulence regulatory protein (Vibrio cholerae serotype O1 (strain ATCC 39541 / Classical Ogawa 395 /O395)) (UniProt A5F384); assay: Inhibition of Vibrio cholerae wild type ToxT-mediated transcription of ctx promoter at 50 uM
T1 sequence (whole entry): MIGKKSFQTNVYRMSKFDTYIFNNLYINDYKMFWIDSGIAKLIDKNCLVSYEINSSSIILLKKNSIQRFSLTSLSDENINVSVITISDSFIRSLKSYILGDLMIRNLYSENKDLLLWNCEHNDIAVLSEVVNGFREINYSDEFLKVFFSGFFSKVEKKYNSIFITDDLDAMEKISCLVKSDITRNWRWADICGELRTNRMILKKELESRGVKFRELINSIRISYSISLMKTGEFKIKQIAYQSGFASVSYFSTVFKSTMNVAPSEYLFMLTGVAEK

Vibrio cholerae [2] = assay: Inhibition of Vibrio cholerae ToxT L113P mutant N-terminal domain dimerization expressed in Escherichia coli assessed as beta-galatosidase reporter gene expression at 10 uM by bacterial two-hybrid system
Procedure, shortened: (§1)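 Bacterial two-hybrid: identical toxT N-terminal segments fused to Zif (pACTrAp-Zif) and ω (pBRGpω) and co-transformed into E. coli KDZif1ZΔtolC. Cultures grown overnight with or without 10 μM IPTG and virstatin (10–50 μM), then subcultured into the same conditions. lacZ reporter activity measured by β-galactosidase assay in triplicate; a representative experiment is reported.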

[3] = molecular target: T1, TCP pilus virulence regulatory protein (Vibrio cholerae serotype O1 (strain ATCC 39541 / Classical Ogawa 395 /O395)); assay: Inhibition of ToxT-mediated transcriptional activation of tcpA promoter in Vibrio cholerae O395deltalacZ assessed as beta-galactosidase expression at 100 uM relative to control; design: scale not given: the % may be the effect or the level left
[4] = molecular target: T1, TCP pilus virulence regulatory protein (Vibrio cholerae serotype O1 (strain ATCC 39541 / Classical Ogawa 395 /O395)); assay: Inhibition of ToxT-mediated transcriptional activation of aldA promoter in Vibrio cholerae O395deltalacZ assessed as beta-galactosidase expression at 100 uM relative to control; design: scale not given: the % may be the effect or the level left
[5] = molecular target: T1, TCP pilus virulence regulatory protein (Vibrio cholerae serotype O1 (strain ATCC 39541 / Classical Ogawa 395 /O395)); assay: Inhibition of Vibrio cholerae wild type ToxT N-terminal domain dimerization expressed in Escherichia coli assessed as beta-galatosidase reporter gene expression at 10 uM by bacterial two-hybrid system; procedure, shortened: as §1
[6] = molecular target: T1, TCP pilus virulence regulatory protein (Vibrio cholerae serotype O1 (strain ATCC 39541 / Classical Ogawa 395 /O395)); assay: Inhibition of ToxT-mediated transcriptional activation of acfD promoter in Vibrio cholerae O395deltalacZ assessed as beta-galactosidase expression at 100 uM relative to control; design: scale not given: the % may be the effect or the level left
[7] = molecular target: T1, TCP pilus virulence regulatory protein (Vibrio cholerae serotype O1 (strain ATCC 39541 / Classical Ogawa 395 /O395)); assay: Inhibition of Vibrio cholerae wild type ToxT N-terminal domain dimerization expressed in Escherichia coli assessed as beta-galatosidase reporter gene expression at 50 uM by bacterial two-hybrid system; procedure, shortened: as §1
Vibrio cholerae [8] = assay: Inhibition of maltose binding protein-fused Vibrio cholerae ToxT L113P mutant monomer by gel filtration method
[9] = molecular target: T1, TCP pilus virulence regulatory protein (Vibrio cholerae serotype O1 (strain ATCC 39541 / Classical Ogawa 395 /O395)); assay: Inhibition of maltose binding protein-fused Vibrio cholerae ToxT monomer by gel filtration method
[10] = molecular target: T1, TCP pilus virulence regulatory protein (Vibrio cholerae serotype O1 (strain ATCC 39541 / Classical Ogawa 395 /O395)); assay: Inhibition of ToxT-mediated transcriptional activation of acfA promoter in Vibrio cholerae O395deltalacZ assessed as beta-galactosidase expression at 100 uM relative to control; design: scale not given: the % may be the effect or the level left
[11] = molecular target: T1, TCP pilus virulence regulatory protein (Vibrio cholerae serotype O1 (strain ATCC 39541 / Classical Ogawa 395 /O395)); assay: Inhibition of ToxT-mediated transcriptional activation of tcpI promoter in Vibrio cholerae O395deltalacZ assessed as beta-galactosidase expression at 100 uM relative to control; design: scale not given: the % may be the effect or the level left
[12] = molecular target: T1, TCP pilus virulence regulatory protein (Vibrio cholerae serotype O1 (strain ATCC 39541 / Classical Ogawa 395 /O395)); assay: Inhibition of Vibrio cholerae wild type ToxT N-terminal domain dimerization expressed in Escherichia coli assessed as beta-galatosidase reporter gene expression at 20 uM by bacterial two-hybrid system; procedure, shortened: as §1
[13] = molecular target: T1, TCP pilus virulence regulatory protein (Vibrio cholerae serotype O1 (strain ATCC 39541 / Classical Ogawa 395 /O395)); assay: Inhibition of Vibrio cholerae wild type ToxT N-terminal domain dimerization expressed in Escherichia coli assessed as beta-galatosidase reporter gene expression at 35 uM by bacterial two-hybrid system; procedure, shortened: as §1
[14] = molecular target: T1, TCP pilus virulence regulatory protein (Vibrio cholerae serotype O1 (strain ATCC 39541 / Classical Ogawa 395 /O395)); assay: Inhibition of ToxT-mediated transcriptional activation of tagA promoter in Vibrio cholerae O395deltalacZ assessed as beta-galactosidase expression at 100 uM relative to control; design: scale not given: the % may be the effect or the level left
[15] = molecular target: T1, TCP pilus virulence regulatory protein (Vibrio cholerae serotype O1 (strain ATCC 39541 / Classical Ogawa 395 /O395)); assay: Inhibition of ToxT-mediated transcriptional activation of ctxAB promoter in Vibrio cholerae O395deltalacZ assessed as beta-galactosidase expression at 100 uM relative to control; design: scale not given: the % may be the effect or the level left

In the case of `COC(=O)CCCN1C(=O)c2cccc3cccc(c23)C1=O`, the Activity [1] is reported as “Active”.

For `O=C(O)CCCN1C(=O)c2cccc3cccc(c23)C1=O`, the Activity (Vibrio cholerae [2]) was “inactive”, the Activity [3] was 3% and the Activity [4] was 15%. For the same molecule, the Activity [5] was “Active”, the Activity [6] was 3% and the Activity [7] was “Active”. The Activity (Vibrio cholerae [8]) was “inactive”, the Activity [9] was “Active” and the Activity [10] was 15%. The Activity [11] was 15%, the Activity [12] was “Active” and the Activity [13] was “Active”. For the same molecule, the Activity [1] was “Active”, the Activity [14] was 3% and the Activity [15] was 3%.

For `O=C(O)CCN1C(=O)c2cccc3cccc(c23)C1=O`, the Activity [1] was “Active”.

`O=C(O)CN1C(=O)c2cccc3cccc(c23)C1=O` was tested, and the Activity [1] was “Active”.

With `O=C(O)C1CCCC(N2C(=O)c3cccc4cccc(c34)C2=O)C1` (centres undefined) the Activity [1] was “Active”.
